Published values gathered from unrelated publications.
Protocols differ between the studies behind these lines.
Target: Dual specificity mitogen-activated protein kinase kinase 1 (MAP2K1, Homo sapiens, UniProt Q02750)

SMILES | assay | system | conditions | endpoint | value
COc1cc(/C=C/C(=O)CC(=O)/C=C/c2ccc(O)c(OC)c2)ccc1O | enzyme activity, inhibitor | – | 1 µM | activity vs control | 93%
O=C(Nc1ccc(Oc2ccc(F)cc2)cc1)N1CCc2ncccc2[C@H]1c1ccc(F)cc1 | cell-free assay, competition with immobilised ligand | – | 1 µM | remaining binding | 98%
FC(F)(F)Oc1cccc(-c2cnc3ccc(-c4ccncc4)nn23)c1 | enzyme activity, inhibitor, radiometric | – | 5 µM | activity vs control | 73%
Cc1ccc(NC(=O)c2ccc(C)c(C(F)(F)F)c2)cc1C#Cc1nn(C2CCC(O)CC2)c2ncnc(N)c12 (stereo not shown) | cell-free assay | – | 10 µM | remaining signal | 34%
Cc1sc(C(=O)NC2COC2)cc1-n1cc(NC(=O)Nc2c(F)cccc2Cl)cn1 | enzyme activity, inhibitor | – | 10 µM | remaining activity | 95.5%
CC(C)(O)[C@H]1CC[C@H](Nc2ccc3ncc(-c4cccc(C(F)(F)F)c4)n3n2)CC1 | enzyme activity, inhibitor | – | 1 µM | remaining activity | 79.5%
CC(C)(O)c1cncc(-c2nc3ccc(F)cc3n2C2CC2)c1 | cell-free assay, competition with immobilised ligand | – | 1 µM | remaining binding | 100%
O=C1NC(=O)c2cc(Nc3ccc(F)cc3)c(Nc3ccc(F)cc3)cc21 | cell-free assay | – | 0.5 µM | remaining signal | 103%
CN(C)C1CCN(CC#Cc2nn(C3CCCC3)c3nc(NCc4ccccc4)ncc23)C1 (stereo not shown) | enzyme activity, inhibitor, FRET | – | 0.1 µM | inhibition | 9%
CCN1CCN(Cc2ccc(NC(=O)c3ccc(C)c(Oc4ccnc5[nH]ccc45)c3)cc2C(F)(F)F)CC1 | target engagement in cells, inhibitor, chemoproteomics | Huh-7 | 1 µM | inhibition | -41.7%
Cc1cc(-n2nc(Cc3cc(F)cc(C(F)(F)F)c3)nc2C)ccc1C(N)=O | cell-free assay, competition with immobilised ligand | – | 1 µM | remaining binding | 100%
Cc1ccc(Nc2nccc(N(C)c3ccc4c(C)n(C)nc4c3)n2)cc1S(N)(=O)=O | enzyme activity, inhibitor | – | 0.3 µM | inhibition | -5%
CC(C)(C)c1nc2c(s1)c1nc(N)ncc1c1ccc(NS(=O)(=O)c3c(F)cccc3F)c(F)c12 | enzyme activity, inhibitor, radiometric | – | 1 µM | remaining activity | 79%
CCCOc1ccc([C@H]2[C@H](C(=O)O)[C@@H](c3ccc4c(c3)OCO4)CN2CC(=O)Nc2c(CC)cccc2CC)cc1 | cell-free assay, competition with immobilised ligand | – | 1 µM | remaining binding | 66%
Nc1nc(NC2CCCCC2)sc1C(=O)c1ccccc1 | enzyme activity, inhibitor | – | 10 µM | remaining activity | 68%
O=C(NCc1ncc(C(F)(F)F)cc1Cl)c1ccc2c(c1)C1(CCS(=O)(=O)CC1)[C@H](C1CC1)N2S(=O)(=O)c1ccc(F)cc1 | cell-free assay, competition with immobilised ligand | – | 1 µM | remaining binding | 98%
COc1cccc(-c2cc(=O)c3ccccc3o2)c1N | cell-free assay | – | 0.5 µM | remaining signal | 69.1%
Cc1ccc(C(=O)NCc2ccsc2)cc1C#Cc1cn(C(C)C)c2ncnc(N)c12 | enzyme activity, inhibitor | – | 1 µM | activity vs control | 93%
CNC(=O)c1cc(Oc2ccc(NC(=O)Nc3ccc(Cl)c(C(F)(F)F)c3)cc2)ccn1 | enzyme activity, inhibitor | – | 10 µM | inhibition | 2%

SMILES | assay | system | conditions | endpoint | value
Nc1cnc(N2CCc3cc(S(=O)(=O)Nc4c(F)cc(Cl)cc4F)cc(N4CCCC4=O)c32)nc1 | cell-free assay, competition with immobilised ligand | – | 1 µM | remaining binding | 100%
Cc1[nH]c(/C=C2\C(=O)Nc3ccc(F)cc32)c(C)c1C(=O)N[C@H]1CCN(C(=O)N(C)C)C1 | enzyme activity, inhibitor | – | 1 µM | remaining activity | 59%
CCCOc1ccc(OC)c(F)c1C(=O)c1ccc(C(=O)N[C@@H]2CNC[C@H]2NC(=O)c2ccc3[nH]ncc3c2)cc1 | enzyme activity, inhibitor | – | 10 µM | remaining activity | 101%
Cn1cnc(Br)c1C1=CN(c2ncnc3[nH]cnc23)CCS1 | enzyme activity, inhibitor, radiometric | – | 50 nM | inhibition | 17.1%
CC(C)CC(=O)N1CCc2nc(-c3ccc(Br)cc3)nc(N(C)Cc3ccccc3)c2C1 | cell-free assay, competition with immobilised ligand | – | 0.1 µM | remaining binding | 100%
Cc1ccc(NC(=O)c2ccc(CN3CCN(C)CC3)cc2)cc1Nc1nc(-c2cccnc2)cs1 | cell-free assay | – | 0.5 µM | remaining signal | 111%
Oc1cccc(-c2nc(N3CCOCC3)c3oc4ncccc4c3n2)c1 | enzyme activity, inhibitor | – | 10 µM | remaining activity | 105%
CNCc1ccc(-c2cc(-c3nc(-c4ccc(S(=O)(=O)C(C)C)cc4)cnc3N)on2)cc1 | enzyme activity, inhibitor | – | 2 µM | inhibition | 6%
COc1cc2ncnc(Nc3ccc(Oc4ccccc4)c(C)c3C)c2cc1OC | enzyme activity, inhibitor | – | 1 µM | inhibition | 1%
Nc1ncnc2occ(-c3ccc(NC(=O)Nc4cc(C(F)(F)F)ccc4F)cc3)c12 | cell-free assay, inhibitor | – | 20 µM | remaining signal | 9.3%
CCN(CC)CCNC(=O)c1c(C)[nH]c(/C=C2\C(=O)Nc3ccc(F)cc32)c1C | enzyme activity, inhibitor | – | 1 µM | remaining activity | 44%
CS(=O)(=O)N1CCCC(NC(=O)[C@H](CCC2CCCCC2)NC(=O)c2ccc(CNC(=O)c3cnc4ccccn34)cc2)C1 (stereo partly shown) | cell-free assay, competition with immobilised ligand | – | 0.1 µM | remaining binding | 100%
FC(F)c1nc2ccccc2n1-c1nc(N2CCOCC2)nc(N2CCOCC2)n1 | enzyme activity, inhibitor | – | 10 µM | remaining activity | 83%
CN1CC(Oc2cnc(C#N)cc2-c2ccn3nc(NC(=O)C4CC4)cc3c2)C1 | enzyme activity, inhibitor | – | 1 µM | inhibition | 13%
CCCS(=O)(=O)Nc1ccc(F)c(C(=O)c2c[nH]c3ncc(-c4ccc(Cl)cc4)cc23)c1F | enzyme activity, inhibitor | – | 1 µM | inhibition | < 10%
Nc1nc(Nc2ccccc2)sc1C(=O)c1c(F)cccc1F | enzyme activity, inhibitor | – | 10 µM | remaining activity | 96%
CCN(CC)CCNC(=O)c1c(C)[nH]c(/C=C2\C(=O)Nc3ccc(F)cc32)c1C | enzyme activity, inhibitor | – | 10 µM | inhibition | 76%
O=C(CSc1nc2nccnc2c(=O)n1CCc1ccccc1)Nc1nccs1 | enzyme activity, inhibitor | – | 10 µM | inhibition | -2%
